Published values from different studies.
Lines come from different studies, so protocols differ.
Mode: inhibitor
ACSL4: Long-chain-fatty-acid--CoA ligase 4 (ACSL4, Homo sapiens, UniProt O60488)
HDAC6: Protein deacetylase HDAC6 (HDAC6, Homo sapiens, UniProt Q9UBN7)
CDK7 with cyclin H: Cyclin-dependent kinase 7, with cyclin H (CDK7, Homo sapiens, UniProt P50613)
SLCO2B1: Solute carrier organic anion transporter family member 2B1 (SLCO2B1, Homo sapiens, UniProt O94956)
CES1: Liver carboxylesterase 1 (CES1, Homo sapiens, UniProt P23141)

Compound | target | assay | IC50
CCc1ccc(CCOc2ccc(CC3SC(=O)NC3=O)cc2)nc1 (stereo not shown) | ACSL4 | enzyme activity | 6400 nM
COc1ccc(Nc2ncnc3c2ncn3Cc2ccc(C(=O)NO)cc2)cc1 | HDAC6 | enzyme activity, fluorescence | < 2 nM
O=C(/C=C/c1ccc(O)c(O)c1)O[C@H]1[C@H](O)[C@@H](O)[C@H](OCCc2ccc(O)c(O)c2)O[C@@H]1CO | 3-hydroxy-3-methylglutaryl-coenzyme A reductase (HMGCR, Homo sapiens, UniProt P04035) | enzyme activity, absorbance | 73500 nM
CNS(=O)(=O)c1ccc(Nc2ncc(C(F)(F)F)c(N3CCCC(C)(O)C3)n2)c(C)c1 (stereo not shown) | CDK7 with cyclin H | enzyme activity, radiometric | 2510 nM
O=C1CCC(N2C(=O)c3cccc(NCC(=O)OCCCCc4cn(CCCCCCN5CCc6c(c7ccccc7n6Cc6ccc(C(=O)NO)cc6)C5)nn4)c3C2=O)C(=O)N1 (stereo not shown) | HDAC6 | enzyme activity, fluorescence | 47 nM
Cc1cc(O)c(-c2ccc([C@@H](C)CN(C)C)cc2)c2c1[nH]c(=O)c1sccc12 | CDK7 with cyclin H | enzyme activity | > 1000 nM
CCc1oc2cc(F)ccc2c1C(=O)c1cc(Br)c(O)c(Br)c1 | SLCO2B1 | transporter uptake, radiometric | 749 nM
COC(=O)c1cc(OC)c2c(c1-c1c(C(=O)OC)cc(OC)c3c1OCO3)OCO2 | CES1 | enzyme activity | 11400 nM
CN(C)C(=O)c1cc2cnc(Nc3ccc(-c4cccc5c(=O)cc(N6CCOCC6)oc45)cc3)nc2n1C1CCCC1 | CDK7 with cyclin H | enzyme activity | > 10000 nM
CN(CCOc1ccc(CC2SC(=O)NC2=O)cc1)c1ccccc1 (stereo not shown) | ACSL4 | enzyme activity | 400 nM
Cc1cc(S(=O)(=O)NCCO[C@H]2CC[C@H](CN3CCC(c4ccn5c(N6CCC(=O)NC6=O)cnc5c4)CC3)CC2)ccc1Nc1ncc2cc(Cl)c(=O)n(C3CCCC3)c2n1 | CDK7 with cyclin H | enzyme activity, radiometric | 3800 nM
COC(=O)CCCc1ccc(OCCN(C)c2ccccc2)cc1 | ACSL4 | enzyme activity | > 50000 nM
CCC(CC)COC(=O)[C@H](C)N[P@](=O)(OC[C@H]1O[C@@](C#N)(c2ccc3c(N)ncnn23)[C@H](O)[C@@H]1O)Oc1ccccc1 | CES1 | enzyme activity, absorbance | 36200 nM
CCc1ccc(C(=O)COc2ccc(CC3SC(=O)NC3=O)cc2)nc1 (stereo not shown) | ACSL4 | enzyme activity | 6000 nM
CCc1oc2ccccc2c1C(=O)c1cc(Br)c(O)c(Br)c1 | SLCO2B1 | transporter uptake, radiometric | 209 nM
CN(CCCCCCNC(=O)COc1ccc(C2CCC(=O)NC2=O)cc1)Cc1cn(Cc2ccc(C(=O)NO)cc2)c2ccccc12 (stereo not shown) | HDAC6 | enzyme activity, fluorescence | 31 nM
CNS(=O)(=O)c1ccc(Nc2ncc(C(F)(F)F)c([C@H]3CC[C@](C)(O)CC3)n2)c(C)c1 | CDK7 with cyclin H | enzyme activity, radiometric | 2130 nM
CN1C(=O)SC(Cc2ccc(OCCN(C)c3ccccn3)cc2)C1=O (stereo not shown) | ACSL4 | enzyme activity | 4500 nM
O=C1CCC(c2ccc(OCC(=O)OCCCCc3cn(CCCCCCN4CCc5c(c6ccccc6n5Cc5ccc(C(=O)NO)cc5)C4)nn3)cc2)C(=O)N1 (stereo not shown) | HDAC6 | enzyme activity, fluorescence | 49 nM
COC(=O)/C=C/c1ccc(OCCN(C)C(=O)c2ccccc2)cc1 | Long-chain-fatty-acid--CoA ligase 4 (ACSL4, Homo sapiens, UniProt O60488, Q302M) | enzyme activity | 7100 nM
COc1ccc(N(Cc2nc(-c3ccc(F)cc3)cs2)C(=O)CCCCCC(=O)NO)cc1 | HDAC6 | enzyme activity | 3.5 nM
N=C(N)c1ccc(OCCCCCOc2ccc(C(=N)N)cc2)cc1 | Prothrombin (F2, Homo sapiens, UniProt P00734) | enzyme activity, absorbance | > 100000 nM
CN(CCOc1cccc(CC2SC(=O)NC2=O)c1)c1ccccc1 (stereo not shown) | ACSL4 | enzyme activity | 10100 nM
COc1ccc(N(Cc2csc(-c3ccccc3)n2)C(=O)CCCCCC(=O)NO)cc1 | HDAC6 | enzyme activity | 2.7 nM
O=C(NO)c1ccc(Cn2cnc3c(Nc4ccc(Br)cc4F)ncnc32)cc1 | HDAC6 | enzyme activity, fluorescence | 9.13 nM
